Measurements as given in article PMC2646883 (Biochemistry, 2008).
“And” between values parts separate entries of the source, which are not always exact repeats. Equal values may be shown once. Read-outs that look alike come from different tables or passages of the source. Blank lines part the entries; values can stand above or below the molecule they belong to.

What was measured:
CpIMPDH [1] = molecular target: T1, CpIMPDH (Cryptosporidium parvum, UniProt Q8T6T2); conditions: cited from earlier work
T1 sequence (Q8T6T2 1-400): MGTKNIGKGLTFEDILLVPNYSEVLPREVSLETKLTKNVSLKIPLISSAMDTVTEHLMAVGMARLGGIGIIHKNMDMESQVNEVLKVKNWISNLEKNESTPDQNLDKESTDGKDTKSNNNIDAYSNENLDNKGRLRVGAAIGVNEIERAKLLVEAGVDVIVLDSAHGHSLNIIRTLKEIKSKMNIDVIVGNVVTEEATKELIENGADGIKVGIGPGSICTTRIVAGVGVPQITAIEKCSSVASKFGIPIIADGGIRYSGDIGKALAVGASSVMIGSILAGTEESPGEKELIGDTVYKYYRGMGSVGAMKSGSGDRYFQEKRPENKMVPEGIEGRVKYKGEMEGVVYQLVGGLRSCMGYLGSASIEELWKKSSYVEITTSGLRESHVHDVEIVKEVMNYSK

TfIMPDH [2] = molecular target: T2, TfIMPDH (Tritrichomonas foetus, UniProt P50097); conditions: refs 14 and 23; cited from earlier work
T2 sequence (P50097 1-503): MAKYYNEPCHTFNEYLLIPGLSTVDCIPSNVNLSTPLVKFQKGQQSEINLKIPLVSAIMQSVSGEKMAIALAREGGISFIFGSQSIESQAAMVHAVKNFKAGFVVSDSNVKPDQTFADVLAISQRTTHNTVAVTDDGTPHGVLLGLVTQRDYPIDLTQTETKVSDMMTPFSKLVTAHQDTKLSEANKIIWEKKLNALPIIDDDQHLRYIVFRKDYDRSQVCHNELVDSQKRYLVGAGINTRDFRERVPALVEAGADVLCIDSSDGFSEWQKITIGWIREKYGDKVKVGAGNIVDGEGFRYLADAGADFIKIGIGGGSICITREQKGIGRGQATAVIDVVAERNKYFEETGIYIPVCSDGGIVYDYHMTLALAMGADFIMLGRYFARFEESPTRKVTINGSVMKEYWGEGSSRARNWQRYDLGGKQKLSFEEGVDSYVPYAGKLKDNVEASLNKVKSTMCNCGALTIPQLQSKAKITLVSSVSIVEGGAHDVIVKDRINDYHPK

CpIMPDH [3] = molecular target: T1, CpIMPDH; assay: Steady-state kinetics of CpIMPDH; assay type: biochemical; conditions: for D2Okcat (solvent deuterium isotope effect on kcat): dinucleotide varied, 500 μM IMP, H2O vs D2O
CpIMPDH [4] = molecular target: T1, CpIMPDH; assay: Equilibrium dissociation constants by intrinsic protein fluorescence; assay type: binding; conditions: for Kd: free enzyme, 50 mM Tris-HCl, pH 8.0, 100 mM KCl, 1 mM DTT, 25 °C
hIMPDH2 [5] = molecular target: T3, hIMPDH2 (Homo sapiens, UniProt P12268); conditions: cited from earlier work
TfIMPDH [6] = molecular target: T2, TfIMPDH; assay: Inhibition by ligands of the dinucleotide site, TfIMPDH; assay type: biochemical
hIMPDH2 [7] = molecular target: T3, hIMPDH2; assay: Steady-state kinetics of hIMPDH2; assay type: biochemical; conditions: NAD^+ varied, 400 μM IMP, H2O vs D2O
In short: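 Buffer was 50 mM Tris-HCl pH 8.0, 100 mM KCl, 1 mM DTT, made in H2O or D2O, with D2O meter readings adjusted by adding 0.4. Runs were at 25 °C. […] Steady-state parameters came from eq 2.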

hIMPDH2 [8] = molecular target: T3, hIMPDH2; assay: Pre-steady-state kinetics and global fits of the hIMPDH2 reaction; assay type: biochemical; conditions: for Kapp ([NAD^+] at 1/2 kmax) / kmax/Kapp / kmax: fluorescence; for kmax: NAD^+ varied, 4 μM enzyme
CpIMPDH [9] = molecular target: T1, CpIMPDH; assay: Pre-steady-state kinetics and global fits of the CpIMPDH reaction; assay type: biochemical
CpIMPDH [10] = molecular target: T1, CpIMPDH; assay: XMP binding kinetics by stopped-flow protein fluorescence; conditions: 0.4 μM enzyme, 30 or 120 μM XMP, 25 °C
hIMPDH2 [11] = molecular target: T3, hIMPDH2; conditions: cited from earlier work; remark: listed apart in the source
[12] = substrate: NC(=O)c1ccc[n+]([C@@H]2O[C@H](COP(=O)([O-])OP(=O)(O)OC[C@H]3O[C@@H](n4cnc5c(N)ncnc54)[C@H](O)[C@@H]3O)[C@@H](O)[C@H]2O)c1; assay: Pre-steady-state kinetics and global fits of the CpIMPDH reaction; assay type: biochemical, Cryptosporidium parvum; conditions: other: calculated from global-fit rate constants (eq 12)

Molecule: Nc1ncnc2c1ncn2[C@@H]1O[C@H](COP(=O)(O)OP(=O)(O)O)[C@@H](O)[C@H]1O [ADP, adenosine-5′-diphosphate]
- Ki (CpIMPDH [1]): 42000 ± 6000 µM
- Ki (TfIMPDH [2]): 31000 ± 2000 µM

- D2Okcat (solvent deuterium isotope effect on kcat) (CpIMPDH [3]): 3.3 and 3.3 ± 0.1
- Km (CpIMPDH [3]; read-out: KM dinucleotide, pH 8.0, 25 °C, APAD^+ at saturating IMP (500 μM)): 190 ± 9 µM
Molecule: CC(=O)c1ccc[n+]([C@@H]2O[C@H](COP(=O)([O-])OP(=O)(O)OC[C@H]3O[C@@H](n4cnc5c(N)ncnc54)[C@H](O)[C@@H]3O)[C@@H](O)[C@H]2O)c1 [APAD^+, 3-acetylpyridine adenine dinucleotide]

- Kd (CpIMPDH [4]): 4.8 ± 0.6 µM
Molecule: Nc1nc2c(ncn2[C@@H]2O[C@H](COP(=O)(O)O)[C@@H](O)[C@H]2O)c(=O)[nH]1 [GMP, guanosine monophosphate]

- Kd (CpIMPDH [4]): 2.3 ± 0.2 µM
- factor of greater affinity of NADH than NAD^+ (CpIMPDH [4]; ratio of Kd values): 6
Molecule: NC(=O)C1=CN([C@@H]2O[C@H](COP(=O)(O)OP(=O)(O)OC[C@H]3O[C@@H](n4cnc5c(N)ncnc54)[C@H](O)[C@@H]3O)[C@@H](O)[C@H]2O)C=CC1 [NADH, reduced nicotinamide adenine dinucleotide]

- Kd (TfIMPDH [6]): 70 µM
- D2Okcat (solvent deuterium isotope effect on kcat) (hIMPDH2 [7]): 1.8 ± 0.1
- Kd (hIMPDH2 [8]; Kintr (intrinsic binding constant), NAD^+, derived from the global fits, Kc ≤0.2): 590 µM
- Kapp ([NAD^+] at 1/2 kmax) (hIMPDH2 [8]; burst phase): 86 ± 5 µM
- kmax/Kapp (hIMPDH2 [8]; burst phase): 140000 M⁻¹ s⁻¹
- kmax (hIMPDH2 [8]; burst phase): 12 ± 1 s⁻¹
- Kapp ([NAD^+] at 1/2 kmax) (hIMPDH2 [8]; lag phase): 68 ± 1 µM
- kmax/Kapp (hIMPDH2 [8]; lag phase): 340000 M⁻¹ s⁻¹
- kmax (hIMPDH2 [8]; lag phase): 23 ± 1 s⁻¹
- Kd (CpIMPDH [9]; Kintr (intrinsic binding constant), NAD^+, derived from the global fits, Kc = 4): 300 µM
- kmax/Kapp (CpIMPDH [9]; monitored by absorbance): 80000 M⁻¹ s⁻¹
- Kapp ([NAD^+] at 1/2 kmax) (CpIMPDH [9]; monitored by absorbance, 500 μM IMP): 510 ± 90 µM
- kmax (maximal kobs of burst, kburst) (CpIMPDH [9]; monitored by absorbance, NAD^+ varied, 500 μM IMP): 41 ± 2 s⁻¹
- kmax/Kapp (CpIMPDH [9]; monitored by fluorescence): 56000 M⁻¹ s⁻¹
- Kapp ([NAD^+] at 1/2 kmax) (CpIMPDH [9]; monitored by fluorescence, 500 μM IMP): 290 ± 60 µM
- kmax (maximal kobs of burst) (CpIMPDH [9]; monitored by fluorescence, NAD^+ varied, 500 μM IMP): 16 s⁻¹ and 16 ± 1 s⁻¹
- D2Okcat (solvent deuterium isotope effect on kcat) (CpIMPDH [3]): 2.6 and 2.6 ± 0.1
- Kd (CpIMPDH [4]; Kd): 14 ± 1 µM
Molecule: NC(=O)c1ccc[n+]([C@@H]2O[C@H](COP(=O)([O-])OP(=O)(O)OC[C@H]3O[C@@H](n4cnc5c(N)ncnc54)[C@H](O)[C@@H]3O)[C@@H](O)[C@H]2O)c1 [NAD^+, nicotinamide adenine dinucleotide]
- kcat (hIMPDH2 [5]; NAD^+ reaction, pH 8.0, 25 °C): 0.39 ± 0.01 ^c s^−1
- Km (hIMPDH2 [5]; read-out: KM dinucleotide): 6 ± 1 µM
- k12/k11 = Kii (NAD^+ binding to E-XMP*) (hIMPDH2 [5]; value fixed for global fitting): 590 µM
- Kii (TfIMPDH [2]): 6.8 ± 1.8 mM

Molecule: NC(=O)c1csc([C@@H]2O[C@H](CO)[C@@H](O)[C@H]2O)n1 [Tz, 2-β-D-ribofuranosylthiazole-4-carboxamide]
- Ki (TfIMPDH [2]): 50000 ± 10000 µM

- rate of XMP binding / release (too fast to measure) (CpIMPDH [10]): ≥ 200 s⁻¹
- Kd (CpIMPDH [4]; Kd): 5.6 ± 0.6 µM
Molecule: O=c1[nH]c(=O)c2ncn([C@@H]3O[C@H](COP(=O)(O)O)[C@@H](O)[C@H]3O)c2[nH]1 [XMP, xanthosine 5′-monophosphate]
- Kd (hIMPDH2 [11]): 140 µM

B1: CpIMPDH (Cryptosporidium parvum) (protein)
chain: T1 sequence (Q8T6T2 1-400)
- Km [12]: 40 µM
